In ChEMBL document CHEMBL3421605, “Structure-activity relationship studies of SEN12333 analogues: determination of the optimal requirements for binding affinities at α7 nAChRs through incorporation of known structural motifs” (Eur J Med Chem, 2015):

What was measured:
[1] = molecular target: Neuronal acetylcholine receptor; alpha4/beta2 (Rattus norvegicus, UniProt P09483+P12390); assay: Displacement of [3H]epibatidine from rat alpha4beta2 nAChR transfected in HEK293 cells by liquid scintillation counting; format: cell-based
Method in brief: (§1)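 Stably transfected HEK293 cells scraped at >80% confluence into 50 mM Tris·HCl pH 7.4 at 4 °C and spun at 10,000 g. Pellet homogenised and spun at 36,000 g for 10 min at 4 °C, then resuspended. Competition against racemic [3H]epibatidine at ~500 pM (α3β4, α4β2) or ~2 nM (α7). Nonspecific binding with 300 µM nicotine. GF/C filters pretreated with 0.5% PEI. Ki derived.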

[2] = molecular target: Neuronal acetylcholine receptor; alpha3/beta4 (Rattus norvegicus, UniProt P04757+P12392); assay: Displacement of [3H]epibatidine from rat alpha3beta4 nAChR transfected in HEK293 cells by liquid scintillation counting; format: cell-based; method in brief: as §1
[3] = molecular target: T1, Neuronal acetylcholine receptor subunit alpha-7 (Rattus norvegicus, UniProt Q05941); assay: Displacement of [3H]epibatidine from rat alpha7 nAChR transfected in HEK293 cells by liquid scintillation counting; format: cell-based; method in brief: as §1
[4] = molecular target: Neuronal acetylcholine receptor subunit alpha-7 (Rattus norvegicus) (UniProt Q05941); assay: Agonist activity at rat alpha7 nAChR expressed in GH4C1 cells by patch-clamp electrophysiology assay relative to acetylcholine; format: cell-based; settings: GH4-C1
[5] = molecular target: T1, Neuronal acetylcholine receptor subunit alpha-7; assay: Agonist activity at rat alpha7 nAChR expressed in GH4C1 cells by patch-clamp electrophysiology assay; format: cell-based, GH4-C1
[6] = molecular target: T1, Neuronal acetylcholine receptor subunit alpha-7; assay: Agonist activity at rat alpha7 nAChR expressed in GH4C1 cells by fluorescent calcium assay; format: cell-based, GH4-C1
Method in brief: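 GH4C1 cells stably expressing rat α7 loaded with Fluo4 Direct dye. Baseline fluorescence read, then compound added, and peak/base ratios taken; >1.00 taken as agonism. Tested at 0.03, 0.1, 0.3, 1, 3 and 10 µM (one compound at 0.001–0.3 µM), n = 3. EC50 from dose–response curves.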

T1 sequence (Q05941 whole entry): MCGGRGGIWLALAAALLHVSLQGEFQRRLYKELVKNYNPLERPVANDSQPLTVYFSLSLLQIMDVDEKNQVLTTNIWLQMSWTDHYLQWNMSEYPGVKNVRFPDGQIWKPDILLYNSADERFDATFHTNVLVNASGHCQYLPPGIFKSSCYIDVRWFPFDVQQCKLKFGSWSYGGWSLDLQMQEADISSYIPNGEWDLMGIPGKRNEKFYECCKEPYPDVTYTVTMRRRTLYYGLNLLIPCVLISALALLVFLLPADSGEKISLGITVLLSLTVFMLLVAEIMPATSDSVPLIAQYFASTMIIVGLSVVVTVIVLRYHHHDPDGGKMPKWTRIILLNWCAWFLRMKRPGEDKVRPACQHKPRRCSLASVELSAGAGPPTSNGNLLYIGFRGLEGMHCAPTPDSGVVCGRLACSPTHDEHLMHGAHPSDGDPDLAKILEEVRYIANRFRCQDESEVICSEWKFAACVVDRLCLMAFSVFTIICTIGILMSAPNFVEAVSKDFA
Neuronal acetylcholine receptor; alpha3/beta4, sequence (P04757 whole entry): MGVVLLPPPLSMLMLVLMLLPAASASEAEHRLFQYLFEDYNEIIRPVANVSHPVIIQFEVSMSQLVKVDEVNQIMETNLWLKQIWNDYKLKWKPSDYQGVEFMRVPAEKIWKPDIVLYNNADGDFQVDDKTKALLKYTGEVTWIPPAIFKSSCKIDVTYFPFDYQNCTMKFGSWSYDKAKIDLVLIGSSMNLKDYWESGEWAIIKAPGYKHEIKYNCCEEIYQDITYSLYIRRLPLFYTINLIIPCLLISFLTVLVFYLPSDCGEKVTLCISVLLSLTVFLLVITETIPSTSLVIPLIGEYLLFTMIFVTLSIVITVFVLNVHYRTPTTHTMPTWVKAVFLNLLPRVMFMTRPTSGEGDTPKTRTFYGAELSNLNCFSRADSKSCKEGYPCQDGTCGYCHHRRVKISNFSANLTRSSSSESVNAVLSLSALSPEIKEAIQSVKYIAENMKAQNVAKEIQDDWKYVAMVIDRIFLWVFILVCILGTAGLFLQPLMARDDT
Neuronal acetylcholine receptor; alpha3/beta4, sequence (P12392 whole entry): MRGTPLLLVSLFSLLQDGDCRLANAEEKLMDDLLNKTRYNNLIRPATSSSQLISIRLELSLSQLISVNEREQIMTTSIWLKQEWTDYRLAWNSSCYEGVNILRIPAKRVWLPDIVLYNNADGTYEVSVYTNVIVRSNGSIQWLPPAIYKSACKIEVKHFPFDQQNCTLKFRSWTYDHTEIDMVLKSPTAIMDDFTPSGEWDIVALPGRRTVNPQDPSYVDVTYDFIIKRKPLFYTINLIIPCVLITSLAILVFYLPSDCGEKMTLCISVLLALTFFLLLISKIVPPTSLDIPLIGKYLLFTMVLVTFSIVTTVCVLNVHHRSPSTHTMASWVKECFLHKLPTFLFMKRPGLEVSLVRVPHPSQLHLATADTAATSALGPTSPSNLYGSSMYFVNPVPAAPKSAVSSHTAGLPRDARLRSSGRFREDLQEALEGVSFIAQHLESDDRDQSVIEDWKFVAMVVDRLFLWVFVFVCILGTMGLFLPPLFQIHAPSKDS
Neuronal acetylcholine receptor; alpha4/beta2, sequence (P09483 whole entry): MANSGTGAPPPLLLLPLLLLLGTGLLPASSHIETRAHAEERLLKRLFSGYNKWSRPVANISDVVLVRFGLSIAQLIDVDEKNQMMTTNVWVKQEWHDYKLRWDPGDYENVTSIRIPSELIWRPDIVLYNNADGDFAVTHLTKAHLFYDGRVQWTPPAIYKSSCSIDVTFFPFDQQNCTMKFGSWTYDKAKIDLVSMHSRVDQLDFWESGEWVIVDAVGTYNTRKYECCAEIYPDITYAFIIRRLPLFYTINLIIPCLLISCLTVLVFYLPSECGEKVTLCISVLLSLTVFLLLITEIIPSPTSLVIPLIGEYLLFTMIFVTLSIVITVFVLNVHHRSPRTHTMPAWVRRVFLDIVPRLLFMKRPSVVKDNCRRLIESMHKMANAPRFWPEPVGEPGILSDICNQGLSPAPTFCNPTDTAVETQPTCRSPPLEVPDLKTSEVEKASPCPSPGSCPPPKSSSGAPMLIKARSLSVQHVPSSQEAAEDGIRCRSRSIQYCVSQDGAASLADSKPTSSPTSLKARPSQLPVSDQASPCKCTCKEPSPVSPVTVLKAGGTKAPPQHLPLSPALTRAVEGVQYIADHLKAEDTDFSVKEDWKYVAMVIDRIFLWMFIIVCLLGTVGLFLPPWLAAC
Neuronal acetylcholine receptor; alpha4/beta2, sequence (P12390 whole entry): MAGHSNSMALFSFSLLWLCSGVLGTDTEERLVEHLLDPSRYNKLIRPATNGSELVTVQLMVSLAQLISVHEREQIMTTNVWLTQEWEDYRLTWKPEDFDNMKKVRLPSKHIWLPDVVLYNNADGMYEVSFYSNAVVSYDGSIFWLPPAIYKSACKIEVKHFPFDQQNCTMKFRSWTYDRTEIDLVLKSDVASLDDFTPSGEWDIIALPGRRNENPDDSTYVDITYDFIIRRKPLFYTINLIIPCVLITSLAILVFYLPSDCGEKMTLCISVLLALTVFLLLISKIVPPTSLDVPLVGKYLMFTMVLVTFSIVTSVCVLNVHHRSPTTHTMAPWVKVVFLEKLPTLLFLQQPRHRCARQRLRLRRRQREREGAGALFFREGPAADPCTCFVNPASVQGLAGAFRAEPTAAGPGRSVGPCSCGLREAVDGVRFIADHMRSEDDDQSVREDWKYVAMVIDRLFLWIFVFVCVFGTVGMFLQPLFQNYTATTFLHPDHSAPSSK
Neuronal acetylcholine receptor subunit alpha-7 (Rattus norvegicus), sequence (Q05941 whole entry): as the sequence (Q05941 whole entry) above

Row | SMILES | Ki [1] | Ki [2] | Ki [3] | Emax [4] | EC50 [5] | EC50 [6]
1 | CN1CCN(CCCCNC(=O)c2ccc(-c3cccnc3)cc2)CC1 | > 10 µM | > 10 µM | > 10 µM |  |  | 
2 | CN1CCN(c2ccc(-c3ccccc3)cc2)CC1 | > 10 µM | > 10 µM | 7.7 µM |  |  | 
3 | c1cncc(-c2ccc(N3CCCCC3)cc2)c1 | > 10 µM | > 10 µM | > 10 µM |  |  | 
4 | CN1C[C@@H]2C[C@H]1CN2CCCCNC(=O)c1ccc(-c2cccnc2)cc1 | > 10 µM | > 10 µM | > 10 µM |  |  | 
5 | CN1CCN(CCCCC(=O)Nc2cc(-c3ccccc3)[nH]n2)CC1 | > 10 µM | > 10 µM | > 10 µM |  |  | 
6 | O=C(CCCCN1CCOCC1)Nc1ccc(-c2ccccn2)cc1 | > 10 µM | > 10 µM | 0.33 µM |  |  | 
7 | CN1C[C@@H]2C[C@H]1CN2c1ccc(-c2ccccc2)nn1 |  | > 50 µM |  |  |  | 
8 | O=C(CCCCN1CC2(COC2)C1)Nc1ccc(-c2cccnc2)cc1 | > 10 µM | > 50 µM | > 10 µM |  |  | 
9 | O=C(CCCCN1CC2(COC2)C1)Nc1ccc(-c2ccccc2)cc1 | > 10 µM | > 50 µM | > 10 µM |  |  | 
10 | c1ccc(-c2ccc(N3CCCCC3)nn2)cc1 | > 10 µM | > 10 µM | > 10 µM |  |  | 
11 | CN1CCN(c2ccc(-c3cccnc3)cc2)CC1 | > 10 µM | > 10 µM | 9.4 µM |  |  | 
12 | O=C(CCCCN1CCOCC1)Nc1ccc(-c2ccccc2)nn1 | > 10 µM | > 10 µM | > 10 µM |  |  | 
13 | O=C(CCCCN1CCOCC1)Nc1ccc(-c2ccncc2)cc1 | > 10 µM | > 10 µM | 0.35 µM |  |  | 0.522 µM
14 | c1ccc(-c2ccc(N3CCOCC3)cc2)cc1 | > 10 µM | > 10 µM | > 10 µM |  |  | 
15 | c1ccc(-c2ccc(N3CCCCC3)cc2)cc1 | > 10 µM | > 10 µM | > 10 µM |  |  | 
16 | CN1CCN(CCCCC(=O)Nc2ccc(-c3ccccc3)cc2)CC1 |  | 88.1 µM | 1.62 µM |  |  | 
17 | c1cncc(-c2ccc(N3CCOCC3)cc2)c1 |  | > 10 µM | > 10 µM |  |  | 
18 | O=C(CCCCN1CCCCC1)Nc1ccc(-c2ccccc2)cc1 | > 10 µM | 2.6 µM | 0.19 µM |  |  | 
19 | CN1C[C@@H]2C[C@H]1CN2CCCCC(=O)Nc1ccc(-c2cccnc2)cc1 | > 10 µM | > 100 µM | > 10 µM |  |  | 
20 | c1cc2cc(-c3ccc(N4CCOCC4)nn3)ccc2[nH]1 | > 10 µM | > 10 µM | > 10 µM |  |  | 
21 | O=C(CCCCN1CCOCC1)Nc1ccc(-c2cccnc2)cc1 | > 10 µM | > 10 µM |  | 104% | 42 µM | 0.687 µM
22 | O=C(CCCCN1CCCCC1)Nc1cc(-c2ccccc2)[nH]n1 | > 50 µM | > 10 µM | 0.66 µM |  |  | 
23 | CN1C[C@@H]2C[C@H]1CN2c1ccc(-c2cccnc2)cc1 | > 10 µM | > 10 µM | 0.14 µM |  |  | 0.126 µM

More lines, now with the values ahead:

Row | Ki [1] | Ki [2] | Ki [3] | Emax [4] | EC50 [5] | EC50 [6] | SMILES
24 | > 10 µM | > 10 µM | 0.41 µM |  |  |  | O=C(NCCCCN1CCCCC1)c1ccc(-c2ccccc2)cc1
25 | > 10 µM | > 100 µM | 5.4 µM |  |  |  | CN1CCN(CCCCNC(=O)c2ccc(-c3ccccc3)cc2)CC1
26 | > 10 µM | > 10 µM | 0.22 µM |  |  |  | O=C(CCCCN1CCCCC1)Nc1ccc(-c2cccnc2)cc1
27 | > 10 µM | > 10 µM | 0.085 µM | 136% | 27.3 µM | 0.145 µM | O=C(CCCCN1CCOCC1)Nc1ccc(-c2cccnc2F)cc1
28 | > 10 µM | > 10 µM | 0.034 µM |  |  | 0.253 µM | CN1C[C@@H]2C[C@H]1CN2c1ccc(-c2ccccc2)cc1
29 |  | 313 µM | 9.33 µM |  |  |  | CN1CCN(CCCCC(=O)Nc2ccc(-c3cccnc3)cc2)CC1
30 | > 100 µM | > 1000 µM | > 10 µM |  |  |  | c1ccc(-c2ccc(N3CCOCC3)nn2)cc1
31 | > 10 µM | > 10 µM | 6.1 µM |  |  |  | CN1C[C@@H]2C[C@H]1CN2CCCCNC(=O)c1ccc(-c2ccccc2)cc1
32 | > 10 µM | > 10 µM | 0.31 µM |  |  | 0.997 µM | O=C(CCCCN1CCOCC1)Nc1ccc(-c2ccc3[nH]ccc3c2)cc1
33 | > 10 µM | > 10 µM | 2.6 µM |  |  |  | O=C(CCCCN1CCOCC1)Nc1cc(-c2ccccc2)[nH]n1
34 | 0.417 µM | > 10 µM | 4.07 µM |  |  |  | CN1CCN(c2ccc(-c3ccccc3)nn2)CC1
35 | > 10 µM | > 50 µM | 1.4 µM |  |  |  | O=C(NCCCCN1CCCCC1)c1ccc(-c2cccnc2)cc1
36 | > 10 µM | > 10 µM | 3.2 µM |  |  |  | CN1C[C@@H]2C[C@H]1CN2CCCCC(=O)Nc1ccc(-c2ccccc2)cc1
